What all share (assay type): organism-based
Holding throughout (details): in vivo, other, 336 h

Series [1] relates to Glycine max. Description: Genotoxicity in Glycine max (soybean) exposed to compound through spray 4 times over 2 weeks assessed as HNE-dG adducts using [32P]labeling based autoradiography (reference value: 34 cpm). Summed up: (§1)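 Plants (2–6 weeks grown), groups of 2–4, sprayed 4 times over 2 weeks with formulations diluted per label (chlorothalonil 1:256, carbaryl 1:64 in water); controls water-sprayed. DNA from 1 g leaf via DNeasy Maxi kit. 10 µg DNA digested with micrococcal nuclease/spleen phosphodiesterase (4 h, 37 °C), NP1-enriched (45 min, 37 °C), labelled with [γ-32P]ATP/T4 kinase (45 min, 37 °C).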

For series [2], the system named is Cucurbita pepo. Nature of the series: Genotoxicity in Cucurbita pepo (pumpkin) exposed to compound through spray 4 times over 2 weeks assessed as relative adduct level A3 measured per 10^9 nucleotides using [32P]labeling based autoradiography relative to untreated control. In outline:
as §1

Series [3] concerns Cucumis sativus. Description: Genotoxicity in Cucumis sativus (cucumber) exposed to compound through spray 4 times over 2 weeks assessed as relative adduct level A3 measured per 10^9 nucleotides using [32P]labeling based autoradiography relative to untreated control. Summed up:
as §1

The subject of series [4] is Cucurbita pepo. Nature of the series: Genotoxicity inCucurbita pepo (pumpkin) exposed to compound through spray 4 times over 2 weeks assessed as relative adduct level A4 measured per 10^9 nucleotides using HX-dG internal standard using [32P]labeling based autoradiography relative to untreated control. Summed up: (§2)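 Plants grown 2-6 weeks, groups of 2-4 sprayed four times over 2 weeks with label-rate formulations; water-sprayed controls. Leaf DNA kit-extracted. 10 µg DNA digested with micrococcal nuclease/spleen phosphodiesterase 4 h at 37 °C. NP1-enriched, then labeled with [γ-32P]ATP/T4 kinase 45 min at 37 °C. 2D PEI-cellulose TLC, imager readout. Samples spiked with 50 fmol HX-dG standard.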

The test system of series [5] is Cucumis sativus. Description: Genotoxicity in Cucumis sativus (cucumber) exposed to compound through spray 4 times over 2 weeks assessed as relative adduct level A3 measured per 10^9 nucleotides using HX-dG internal standard using [32P]labeling based autoradiography relative to untreated control. In outline:
as §1

Another series relates to Phaseolus vulgaris. Nature of the series: Genotoxicity in Phaseolus vulgaris (bush beans) exposed to compound through spray 4 times over 2 weeks assessed as relative adduct level A3 measured per 10^9 nucleotides using HX-dG internal standard using [32P]labeling based autoradiography relative to untreated control. In outline: as §1
Series [6] concerns Vitis vinifera. Description: Genotoxicity in Vitis vinifera exposed to compound through spray 4 times over 2 weeks assessed as relative adduct level A3 measured per 10^9 nucleotides using [32P]labeling based autoradiography relative to untreated control. Summed up: as §2
The test system of series [7] is Cucumis sativus. Nature of the series: Genotoxicity in Cucumis sativus (cucumber) exposed to compound through spray 4 times over 2 weeks assessed as relative adduct level A1 measured per 10^9 nucleotides using HX-dG internal standard using [32P]labeling based autoradiography relative to untreated control. In outline:
as §1

Series [8] has as its system Cucurbita pepo. Description: Genotoxicity in Cucurbita pepo (pumpkin) exposed to compound through spray 4 times over 2 weeks assessed as relative adduct level A6 measured per 10^9 nucleotides using [32P]labeling based autoradiography relative to untreated control. In outline: as §1
The test system of series [9] is Vitis vinifera. Description: Genotoxicity in Vitis vinifera exposed to compound through spray 4 times over 2 weeks assessed as relative adduct level A2 measured per 10^9 nucleotides using HX-dG internal standard using [32P]labeling based autoradiography relative to untreated control. Summed up:
as §1

For series [10], the system named is Glycine max. Description: Genotoxicity in Glycine max (soybean) exposed to compound through spray 4 times over 2 weeks assessed as relative adduct level A3 measured per 10^9 nucleotides using HX-dG internal standard using [32P]labeling based autoradiography relative to untreated control. Summed up: as §1
The test system of series [11] is Cucurbita pepo. Description: Genotoxicity in Cucurbita pepo (pumpkin) exposed to compound through spray 4 times over 2 weeks assessed as relative adduct level A5 measured per 10^9 nucleotides using [32P]labeling based autoradiography relative to untreated control. In outline:
as §1

The test system of series [12] is Cucurbita pepo. Nature of the series: Genotoxicity in Cucurbita pepo (pumpkin) exposed to compound through spray 4 times over 2 weeks assessed as relative adduct level A1 measured per 10^9 nucleotides using [32P]labeling based autoradiography relative to untreated control. Summed up: as §1
Series [13] has as its system Vitis vinifera. Description: Genotoxicity in Vitis vinifera exposed to compound through spray 4 times over 2 weeks assessed as relative adduct level A1 measured per 10^9 nucleotides using HX-dG internal standard using [32P]labeling based autoradiography relative to untreated control. In outline: as §1
For series [14], the system named is Glycine max. Nature of the series: Genotoxicity in Glycine max (soybean) exposed to compound through spray 4 times over 2 weeks assessed as relative adduct level A5 measured per 10^9 nucleotides using [32P]labeling based autoradiography relative to untreated control. Summed up:
as §1

For series [15], the system named is Cucumis sativus. Description: Genotoxicity in Cucumis sativus (cucumber) exposed to compound through spray 4 times over 2 weeks assessed as relative adduct level A1 measured per 10^9 nucleotides using [32P]labeling based autoradiography relative to untreated control. Summed up: as §1
The subject of series [16] is Vitis vinifera. Nature of the series: Genotoxicity in Vitis vinifera exposed to compound through spray 4 times over 2 weeks assessed as relative adduct level A3 measured per 10^9 nucleotides using HX-dG internal standard using [32P]labeling based autoradiography relative to untreated control. In outline: as §1
The subject of series [17] is Glycine max. Description: Genotoxicity in Glycine max (soybean) exposed to compound through spray 4 times over 2 weeks assessed as relative adduct level A4 measured per 10^9 nucleotides using HX-dG internal standard using [32P]labeling based autoradiography relative to untreated control. In outline:
as §1

The test system of series [18] is Cucurbita pepo. Nature of the series: Genotoxicity in Cucurbita pepo (pumpkin) exposed to compound through spray 4 times over 2 weeks assessed as relative adduct level A1 measured per 10^9 nucleotides using HX-dG internal standard using [32P]labeling based autoradiography relative to untreated control. In outline: as §1
The subject of series [19] is Cucurbita pepo. Nature of the series: Genotoxicity in Cucurbita pepo (pumpkin) exposed to compound through spray 4 times over 2 weeks assessed as relative adduct level A6 measured per 10^9 nucleotides using HX-dG internal standard using [32P]labeling based autoradiography relative to untreated control. Summed up: as §1

Each structure is given as a SMILES string.

For the compound `N#Cc1c(Cl)c(Cl)c(Cl)c(C#N)c1Cl` [CHLOROTHALONIL], the Activity in the series on Glycine max [1] is listed as 8163 cpm; with Cucurbita pepo [2], 60; in the series with Cucumis sativus [3], 229; in the series on Cucurbita pepo [4], 679 cpm; with Cucumis sativus [5], 10667 cpm; in the series with Phaseolus vulgaris, 5038 cpm. Further, the Activity in the series on Vitis vinifera [6] was found to be 155; in the series on Cucumis sativus [7], 5420 cpm; in the series on Cucurbita pepo [8], 1409; with Vitis vinifera [9], 4015 cpm; in the series with Glycine max [10], 6932 cpm; in the series on Cucurbita pepo [11], 63. The Activity in the series with Cucurbita pepo [12] was 73; with Vitis vinifera [13], 2201 cpm; in the series on Glycine max [14] it was 91; in the series with Cucumis sativus [15], 116; in the series with Vitis vinifera [16], 9447 cpm; with Glycine max [17] it was 6823 cpm. Moreover, the values for the Activity in the series on Cucurbita pepo [18] and in the series on Cucurbita pepo [19] were 3731 cpm and 71701 cpm, respectively.

For the origin of these results see ChEMBL document CHEMBL3045357, “DNA adducts as biomarkers for oxidative and genotoxic stress from pesticides in crop plants” (J Agric Food Chem, 2008).
